This note sets out measurements from ChEMBL document CHEMBL3992529, “Total Syntheses and Biological Activities of Vinylamycin Analogues” (J Med Chem, 2017).

In brackets after ≈: the same amount, converted by molar mass. Activity calls are given as the source filed them. The rule behind the calls is not given here.

A short description of data set [1]: Toxicity in wild-type zebrafish AB assessed as mortality at 50 ug/ml. Also on record: species or system Danio rerio. The settings on record: in vivo. The method, boiled down:
(§1)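 Wild-type AB zebrafish were randomly allocated to wells, 30 fish per well, and exposed to the test agent at a range of concentrations.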

Data set [2] concerns K562. As to the kind of experiment: Cytotoxicity against CM-Dil-labeled human K562 cells xenografted in wild-type zebrafish AB assessed as cell growth inhibition at 50 ug/ml measured after 2 days by fluorescence microscopic method relative to control. The format is functional. The method in brief: (§2)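 Wild-type AB zebrafish at 2 dpf yolk-injected with about 200 CM-DiI-labelled K562 cells, held at 35 °C to 3 dpf. Single waterborne dose in 0.1% DMSO aqueous solution, 30 fish per well. Then 2 days at 35 °C. 10 fish imaged by fluorescence microscopy and tumour-cell fluorescence intensity compared with vehicle control.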

Data set [3] is described as follows: Toxicity in wild-type zebrafish AB assessed as mortality at 4 ug/ml. Also on record: species or system Danio rerio. The settings on record: in vivo. The method, boiled down: as §1
Data set [4] can be described thus: Toxicity in wild-type zebrafish AB assessed as mortality at 20 ug/ml. Also on record: species or system Danio rerio. Conditions: in vivo. The method, boiled down: as §1
Data set [5] can be described thus: (§3) Toxicity in wild-type zebrafish AB assessed as mortality at 100 ug/ml. Also on record: species or system Danio rerio. The settings on record: AB wild-type, in vivo. The method, boiled down: as §1
A short description of data set [6]: Toxicity in wild-type zebrafish AB assessed as mortality at 0.8 ug/ml. The settings on record: in vivo. Also on record: species or system Danio rerio. The method, boiled down: as §1
In data set [7] the test system is K562. As to the kind of experiment: Induction of apoptosis in human K562 cells at 5 to 15 uM measured after 24 to 48 hrs by Annexin V-FITC/propidium iodide staining based flow cytometry. The format is functional, cell-based. The method, boiled down: (§4)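 K562 cells seeded at 1 × 10^5 per well and treated 24 h and 48 h. Cells washed in PBS, resuspended in binding buffer, stained in the dark with annexin V-FITC and PI for 15 min, then analysed by flow cytometry within 1 h. Values are mean ± SD of three independent experiments.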
Background: A flow cytometer gives signals particle by particle.

Data set [8] concerns K562. As to the kind of experiment: Cytotoxicity against human K562 cells measured after 72 hrs by MTT assay. Conditions: K562, 72 h. The format is functional, cell-based. On the technique in general: Tetrazolium dyes change colour on reduction, which living cells bring about.
The next data set has as its system Staphylococcus aureus. As to the kind of experiment: Antibacterial activity against Staphylococcus aureus measured after 24 hrs by turbidimetric based microdilution method. The format is functional. The method in brief:
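S. aureus grown 18 h at 37 °C in MH broth, diluted 50-fold and regrown to OD600 0.8–1.0, then diluted ten-fold serially to about 1 × 10^4 CFU/mL. Compounds two-fold serially diluted, 64 to 0.0625 µg/mL. MIC read by visual turbidity after 24 h at 37 °C.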
A general note: Dilution methods test growth across graded concentrations, often in twofold steps.

The nature of data set [9]: Stability of the compound at -20 degreeC incubated for one month. The format is physicochemical. Conditions: 730.5 h.
In data set [10] the test system is MCF7. As to the kind of experiment: Cytotoxicity against human MCF7 cells incubated for 72 hrs under normoxic condition by MTT assay. It counts as functional, cell-based. The settings on record: MCF7, 72 h. The method, boiled down:
(§5)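 MCF-7 cells seeded at 2 × 10^4 cells/100 µL in duplicate and preincubated 24 h. Serial dilutions added, then 72 h at 20% O2 (normoxia) or 1% O2 (hypoxia, modular chamber). Viability by MTT under normoxia. Values are mean ± SD of three independent experiments.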

For data set [11], the system named is K562. As to the kind of experiment: Cytotoxicity against CM-Dil-labeled human K562 cells xenografted in wild-type zebrafish AB assessed as cell growth inhibition at 5.6 ug/ml measured after 2 days by fluorescence microscopic method relative to control. It counts as functional. The method, boiled down: as §2
In data set [12] the test system is MCF7. As to the kind of experiment: Cytotoxicity against human MCF7 cells incubated for 72 hrs under hypoxic condition by MTT assay. It counts as functional, cell-based. Conditions: MCF7, 72 h. The method, boiled down:
as §5

In data set [13] the test system is K562. As to the kind of experiment: Induction of apoptosis in human K562 cells at 0.5 to 2 uM measured after 24 to 48 hrs by Annexin V-FITC/propidium iodide staining based flow cytometry. The format is functional, cell-based. The method in brief:
as §4

Data set [14] concerns K562. As to the kind of experiment: Cytotoxicity against CM-Dil-labeled human K562 cells xenografted in wild-type zebrafish AB assessed as cell growth inhibition at 16.7 ug/ml measured after 2 days by fluorescence microscopic method relative to control. The format is functional. The method in brief:
as §2

The species named for the next data set is Danio rerio. The description is as §3. The settings on record: in vivo. The method, boiled down: as §1
Data set [15] relates to MCF7. As to the kind of experiment: Selectivity index, ratio of IC50 for human MCF7 cells under hypoxic condition to IC50 for human MCF7 cells under normoxic condition. It counts as functional. The method, boiled down:
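Index computed as IC50(hypoxia)/IC50(normoxia) in MCF-7 cells, each from a 72 h MTT assay at 1% or 20% O2.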

Data set [16] in a line: Half life in Sprague-Dawley rat plasma at 1 mg/ml by HPLC analysis. It counts as ADME, cell-free. The method, boiled down:
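SD rat plasma diluted to 50% in water, prewarmed to 37 °C. 40 µL of a 1 mg/mL ACN stock added per 1 mL plasma. Samples taken at 0–1440 min, proteins precipitated with ACN containing internal standard, centrifuged. Supernatant quantified by C18 HPLC using the internal standard method.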

The nature of data set [17]: Stability of the compound at -20 degreeC incubated for 3 days. It counts as physicochemical. Conditions: 72 h.

As usually defined, the mortality is the share of the test organisms that died. As a reminder, the IC50 is the point on the concentration scale where inhibition reaches its midpoint. A low value points to greater potency. As a reminder, the MIC is the lowest concentration that inhibits growth of the organism. Broadly, the half-life is the time in which the quantity being followed falls by half. Low values mean rapid decline, high ones slow decline.

`Cc1ccc(NC(=O)c2ccc(CN3CCN(C)CC3)cc2)cc1Nc1nccc(-c2cccnc2)n1` [IMATINIB]: the mortality at 50 ug/ml in [1] worked out at 0%. In addition, in the data set with K562 [2], the “growth inhibition (GI)” value turned out to be 71%. Also, in data set [3], the mortality at 4 ug/ml is 0%. In addition, the mortality at 20 ug/ml in data set [4] was found to be 0%. For the same molecule, in data set [5], the mortality at 100 ug/ml was 100%. Moreover, the mortality at 0.8 ug/ml in data set [6] turned out to be 0%.

As to `C#CCCCCCCCCC(=O)OCC[C@@H]1C(=O)NC(=C)/C=C/C(=O)N[C@H](C)C(=O)N[C@@H](C(C)C)C(=O)O[C@H]1[C@H](C)CCCCCC`, in the data set with K562 [7], the result was Active. In the data set on K562 [8], the IC50 came to 4.41 µM. For the same molecule, the MIC against Staphylococcus aureus was > 64 µg/mL. In addition, the Stability result in data set [9] is listed as “Stable”.

In the case of `C=C1/C=C/C(=O)N[C@H](C)C(=O)N[C@@H](C(C)C)C(=O)O[C@@H]([C@H](C)CCCCCC)[C@H](CCO[Si](c2ccccc2)(c2ccccc2)C(C)(C)C)C(=O)N1`, the IC50 with MCF7 [10] was 6.26 µM; with MCF7 [12], 6.81 µM; with K562 [8], 0.64 µM. In addition, the entries for the “growth inhibition (GI)” value in the data set with K562 [11], in the data set with K562 [2] and in the data set on K562 [14] were 66%, 75% and 70%, respectively. In addition, the mortality at 50 ug/ml in data set [1] was found to be 0%. Moreover, in the data set on Staphylococcus aureus, the MIC is > 64 µg/mL. In addition, in data set [3], the mortality at 4 ug/ml turned out to be 0%. The mortality at 20 ug/ml in data set [4] came out at 0%. The result in the data set on K562 [13] was Active. Besides, the mortality result in the data set filed under Danio rerio was “Nd(Insoluble)”. Besides, the mortality at 0.8 ug/ml in data set [6] is 0%. In addition, the “Ratio IC50” value in the data set with MCF7 [15] worked out at 1.09. Moreover, the half-life at 1 mg/ml in [16] is 14.3 h. In addition, the Stability entry in data set [9] was “Stable”.

Regarding `C=C1/C=C/C(=O)N[C@@H](C)C(=O)N[C@H](C(C)C)C(=O)O[C@H]([C@@H](C)CCCCCC)[C@@H](CCO)C(=O)N1`, the IC50 came to 12.3 µM with MCF7 [10], 9.17 µM in the data set with MCF7 [12] and 4.86 µM in the data set with K562 [8]. In addition, in [17], the Stability entry is “Unstable”. The MIC with Staphylococcus aureus was found to be 8 µg/mL (≈ 16.2 µM). The “Ratio IC50” value with MCF7 [15] turned out to be 0.74. For the same molecule, the half-life at 1 mg/ml in [16] is 0.54 h.
